Experimental data from ChEMBL document CHEMBL4002574, “Structure-based exploration and exploitation of the S4 subsite of norovirus 3CL protease in the design of potent and permeable inhibitors” (Eur J Med Chem, 2017).

Experiments:
[1] = test system: Norovirus; experiment: Antiviral activity Norovirus infected in human HG23 cells assessed as decrease in viral RNA level measured after 48 hrs by qRT-PCR analysis; assay type: functional, cell-based; details: HG23, 48 h
How it was run: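 Norwalk virus replicon-bearing HG23 cells, confluent and semi-confluent, exposed 48 h to compound (up to 100 μM) or DMSO (<0.1%) in medium. Total RNA extracted, viral genome quantified by real-time qRT-PCR; EC50 derived from concentration-response data.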

[2] = Inhibition of Norovirus 3CL protease preincubated for 30 mins followed by addition of Edans-DFHLQ/GP-Dabcyl as substrate measured after 1 hr by FRET assay
How it was run: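 Protease preincubated 30 min at 37°C with serially diluted compound or DMSO in 20 mM HEPES pH 8, 200 mM NaCl, 0.4 mM EDTA, 60% glycerol, 6 mM DTT; Edans-DFHLQ/GP-Dabcyl substrate then added. Fluorescence (ex 360/em 460 nm) read 1 h later; background (substrate, no protease) subtracted; IC50 from variable-slope dose-response fit.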

[3] = Cytotoxicity against human HG23 cells measured after 72 hrs by […] CytoTox-96 non-radioactive assay; assay type: cell-based

Compound | EC50 [1] [nM] | IC50 [2] [nM] | CC50 at 72 h [3] [nM]
O=C1NCC[C@H]1C[C@H](NC(=O)[C@H](CC1CCCCC1)NS(=O)(=O)CCN1C(=O)c2ccccc2C1=O)C(O)S(=O)(=O)O (stereo partly specified) | 2100 | 2600 | > 100000
O=C1NCC[C@H]1C[C@H](NC(=O)[C@H](CC1CCCCC1)NS(=O)(=O)Cc1ccc(Cl)cc1)C(O)S(=O)(=O)O (stereo partly specified) | 2200 | 1200 | > 100000
CCCCCCCCCCOC(=O)N[C@@H](CC1CCCCC1)C(=O)N[C@H](C=O)C[C@@H]1CCNC1=O | 100 | 300 | 32100
COc1ccc(OCCCS(=O)(=O)N[C@@H](CC2CCCCC2)C(=O)N[C@H](C=O)C[C@@H]2CCNC2=O)cc1 | 200 | 1800 | > 100000
COc1ccc(OCCCS(=O)(=O)N[C@@H](CC2CCCCC2)C(=O)N[C@@H](C[C@@H]2CCNC2=O)C(O)S(=O)(=O)O)cc1 (stereo partly specified) | 200 | 1600 | > 100000
CCCCCCCCCCOC(=O)N[C@@H](CC1CCCCC1)C(=O)N[C@@H](C[C@@H]1CCNC1=O)C(O)S(=O)(=O)O (stereo partly specified) | 200 | 400 | 34500
CCCCCCCCS(=O)(=O)N[C@@H](CC1CCCCC1)C(=O)N[C@H](C=O)C[C@@H]1CCNC1=O | 300 | 1200 | 33800
O=C1NCC[C@H]1C[C@H](NC(=O)[C@H](CC1CCCCC1)NS(=O)(=O)Cc1ccccc1)C(O)S(=O)(=O)O (stereo partly specified) | 4300 | 4300 | > 100000
CCCCCCCCS(=O)(=O)N[C@@H](CC1CCCCC1)C(=O)N[C@@H](C[C@@H]1CCNC1=O)C(O)S(=O)(=O)O (stereo partly specified) | 200 | 1100 | 35400
O=C1NCC[C@H]1C[C@H](NC(=O)[C@H](CC1CCCCC1)NS(=O)(=O)CCc1cccc(Cl)c1)C(O)S(=O)(=O)O (stereo partly specified) | 800 | 1900 | > 100000
O=C1NCC[C@H]1C[C@H](NC(=O)[C@H](CC1CCCCC1)NS(=O)(=O)CCc1ccccc1)C(O)S(=O)(=O)O (stereo partly specified) | 800 | 2100 | > 100000
O=C[C@H](C[C@@H]1CCNC1=O)NC(=O)[C@H](CC1CCCCC1)NC(=O)OCCOCc1ccccc1 | 200 | 2100 | > 100000
O=C(N[C@@H](CC1CCCCC1)C(=O)N[C@@H](C[C@@H]1CCNC1=O)C(O)S(=O)(=O)O)OCCc1cccc(Cl)c1 (stereo partly specified) | 100 | 500 | 46700
O=C1NCC[C@H]1C[C@H](NC(=O)[C@H](CC1CCCCC1)NS(=O)(=O)c1cccc(Cl)c1)C(O)S(=O)(=O)O (stereo partly specified) | 1900 | 5700 | > 100000
O=C1NCC[C@H]1C[C@H](NC(=O)[C@H](CC1CCCCC1)NS(=O)(=O)c1cccs1)C(O)S(=O)(=O)O (stereo partly specified) | 8100 | 8500 | > 100000
O=C(N[C@@H](CC1CCCCC1)C(=O)N[C@@H](C[C@@H]1CCNC1=O)C(O)S(=O)(=O)O)OCCOCc1ccccc1 (stereo partly specified) | 300 | 1600 | > 100000
O=C[C@H](C[C@@H]1CCNC1=O)NC(=O)[C@H](CC1CCCCC1)NC(=O)OCCc1cccc(Cl)c1 | 100 | 600 | 43200

More lines, main results first:

EC50 [1] [nM] | IC50 [2] [nM] | Compound | CC50 at 72 h [3] [nM]
2300 | 5500 | O=C[C@H](C[C@@H]1CCNC1=O)NC(=O)[C@H](CC1CCCCC1)NS(=O)(=O)c1cccc(Cl)c1 | > 100000
7200 | 5100 | O=C1NCC[C@H]1C[C@H](NC(=O)[C@H](CC1CCCCC1)NS(=O)(=O)c1ccc(Cl)cc1)C(O)S(=O)(=O)O (stereo partly specified) | > 100000
9500 | 8500 | O=C[C@H](C[C@@H]1CCNC1=O)NC(=O)[C@H](CC1CCCCC1)NS(=O)(=O)c1ccccc1 | > 100000
700 | 1800 | O=C[C@H](C[C@@H]1CCNC1=O)NC(=O)[C@H](CC1CCCCC1)NS(=O)(=O)CCc1ccccc1 | > 100000
2400 | 1800 | O=C[C@H](C[C@@H]1CCNC1=O)NC(=O)[C@H](CC1CCCCC1)NS(=O)(=O)Cc1ccc(Cl)cc1 | > 100000
3500 | 5800 | O=C[C@H](C[C@@H]1CCNC1=O)NC(=O)[C@H](CC1CCCCC1)NS(=O)(=O)c1ccc(Cl)cc1 | > 100000
1100 | 2300 | O=C[C@H](C[C@@H]1CCNC1=O)NC(=O)[C@H](CC1CCCCC1)NS(=O)(=O)CCc1cccc(Cl)c1 | > 100000
8500 | 10400 | O=C[C@H](C[C@@H]1CCNC1=O)NC(=O)[C@H](CC1CCCCC1)NS(=O)(=O)c1cccs1 | > 100000
1200 | 1100 | O=C1NCC[C@H]1C[C@H](NC(=O)[C@H](CC1CCCCC1)NS(=O)(=O)c1ccc(-c2ccccc2)cc1)C(O)S(=O)(=O)O (stereo partly specified) | > 100000
2300 | 2500 | O=C[C@H](C[C@@H]1CCNC1=O)NC(=O)[C@H](CC1CCCCC1)NS(=O)(=O)CCN1C(=O)c2ccccc2C1=O | > 100000
12300 | 13500 | O=C1NCC[C@H]1C[C@H](NC(=O)[C@H](CC1CCCCC1)NS(=O)(=O)c1ccccc1)C(O)S(=O)(=O)O (stereo partly specified) | > 100000
4100 | 4500 | O=C[C@H](C[C@@H]1CCNC1=O)NC(=O)[C@H](CC1CCCCC1)NS(=O)(=O)Cc1ccccc1 | > 100000
2100 | 6200 | O=C1NCC[C@H]1C[C@H](NC(=O)[C@H](CC1CCCCC1)NS(=O)(=O)c1ccc(F)cc1)C(O)S(=O)(=O)O (stereo partly specified) | > 100000
1300 | 1300 | O=C[C@H](C[C@@H]1CCNC1=O)NC(=O)[C@H](CC1CCCCC1)NS(=O)(=O)c1ccc(-c2ccccc2)cc1 | > 100000
2000 | 4800 | O=C[C@H](C[C@@H]1CCNC1=O)NC(=O)[C@H](CC1CCCCC1)NS(=O)(=O)c1ccc(F)cc1 | > 100000
